A value given as a limit tells only on which side of the number the result lay.

Here are results for 8 compounds from ChEMBL document CHEMBL1687885, “Ethanesulfohydroxamic acid ester prodrugs of nonsteroidal anti-inflammatory drugs (NSAIDs): synthesis, nitric oxide and nitroxyl release, cyclooxygenase inhibition, anti-inflammatory, and ulcerogenicity index studies” (J Med Chem, 2011).

Series [1] is described as follows: Induction of HNO release per mol of compound in 0.6 mL MeOH and 0.2 mL of 1 M NaOH after 2 hr by gas chromatographic analysis. The series is classed as physicochemical. An outline of the steps:
(§1)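 HNO measured indirectly as N2O under anaerobic conditions: compound at 50 mM in 0.6 mL MeOH plus 0.2 mL 1 M NaOH; headspace (0.25 mL) injected at 2 and 24 h onto GC with thermal conductivity detector and Porapak Q column. % based on 2 mol HNO per mol N2O; mean of three experiments.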

A short description of series [2]: Induction of HNO release per mol of compound in 0.6 mL MeOH and 0.2 mL of 1 M NaOH after 24 hr by gas chromatographic analysis. Format: physicochemical. The method in brief:
as §1

Series [3] can be described thus: Induction of HNO release per mol of compound in 0.6 mL MeOH, 0.2 mL of 1 M NaOH and 100 mM glutathione after 2 hr by gas chromatographic analysis. The series is classed as physicochemical. The method in brief:
(§2)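 Compound 50 mM in MeOH-based solvent containing 100 mM glutathione and 250 mM NaOH (25 mM NaOH for some compounds); headspace N2O sampled at 2 and 24 h by GC with thermal conductivity detection. % HNO from 2 mol HNO per mol N2O; mean of three.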

Series [4] can be described thus: Induction of HNO release per mol of compound in 0.6 mL MeOH, 0.2 mL of 1 M NaOH and 100 mM glutathione after 24 hr by gas chromatographic analysis. The series is classed as physicochemical. The method in brief: as §2
Series [5] addresses T1, Prostaglandin G/H synthase 1 (Ovis aries, UniProt P05979).
T1 sequence (P05979 whole entry): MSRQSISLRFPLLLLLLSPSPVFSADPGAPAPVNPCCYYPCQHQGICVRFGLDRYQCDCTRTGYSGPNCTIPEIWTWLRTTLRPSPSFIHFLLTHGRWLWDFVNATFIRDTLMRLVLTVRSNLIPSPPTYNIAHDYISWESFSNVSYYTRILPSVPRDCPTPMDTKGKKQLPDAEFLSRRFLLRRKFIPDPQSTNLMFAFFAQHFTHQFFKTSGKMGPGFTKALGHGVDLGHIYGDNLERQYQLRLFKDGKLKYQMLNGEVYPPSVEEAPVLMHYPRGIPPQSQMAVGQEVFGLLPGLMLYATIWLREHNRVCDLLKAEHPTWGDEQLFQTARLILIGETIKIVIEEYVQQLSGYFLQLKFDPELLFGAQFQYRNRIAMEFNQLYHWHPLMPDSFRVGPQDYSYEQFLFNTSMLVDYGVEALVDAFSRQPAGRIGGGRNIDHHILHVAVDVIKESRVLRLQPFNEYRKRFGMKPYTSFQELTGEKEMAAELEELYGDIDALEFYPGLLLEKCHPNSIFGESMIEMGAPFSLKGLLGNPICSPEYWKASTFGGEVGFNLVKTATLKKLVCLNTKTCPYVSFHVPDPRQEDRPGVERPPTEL
Nature of the series: Inhibition of ovine COX-1.

For series [6], the system named is Rattus norvegicus. Nature of the series: Antiinflammatory activity in Sprague-Dawley rat assessed as inhibition of carrageenam-induced paw edema at 327 umol/kg, po administered 1 hr before carrageenan challenge measured after 3 hrs by Plethysmometer. Format: functional. An outline of the steps:
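Male Sprague-Dawley rats (160-180 g), three per group. Test agent was suspended in water with 1% methylcellulose and given orally 1 h before 0.05 mL 1% carrageenan in 0.9% NaCl was injected subcutaneously under the plantar skin of the right hind paw. Controls received vehicle only. Paw volume was measured at 0 and 3 h by plethysmometer. Result is % inhibition of inflammation, n = 3, with SEM.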

Series [7] is described as follows: Chemical stability of the compound in phosphate buffered saline of pH 7.4 assessed as NO release at 50 uM after 1.5 hr by Griess assay. The note with it: buffer, pH 7.4, 1.5 h.
Series [8] in a line: Induction of HNO release per mol of compound in 0.6 mL MeOH and 0.2 mL of 700 mM Tris buffer solution after 2 hr by gas chromatographic analysis.
Series [9] is described as follows: Induction of HNO release per mol of compound in 0.6 mL MeOH and 0.2 mL of 700 mM Tris buffer solution after 24 hr by gas chromatographic analysis.
Series [10] in a line: Chemical stability of the compound in phosphate buffered containg rat serum of pH 7.4 assessed as NO release at 50 uM after 1.5 hr by Griess assay. The conditions noted are these: pH 7.4, 1.5 h. For orientation: The Griess reaction detects nitrite, a stable product of nitric oxide.
Series [11] has as its system Rattus norvegicus. Nature of the series: Ulcerogenic activity in 12 fasting Sprague-Dawley rat assessed as ulcer index at 80 umol/kg, po measured after 6 hrs by magnifier lenses. The series is classed as toxicity, organism-based. The conditions noted are these: in vivo. An outline of the steps: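 Rats fasted (water allowed) 12 h, then given 80 μmol/kg orally suspended in 1.7 mL 1% methylcellulose; vehicle controls. After 6 h, CO2 euthanasia; stomachs opened along greater curvature, rinsed, ulcers counted and measured with magnifier lenses. UI = summed ulcer length (mm) per stomach averaged over n = 3 per group.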

Series [12] deals with Rattus norvegicus. Nature of the series: Antiinflammatory activity in po dosed Sprague-Dawley rat assessed as inhibition of carrageenam-induced paw edema administered 1 hr before carrageenan challenge measured after 3 hrs by Plethysmometer. Format: functional. The note with it: read-out: ID50 (the source's name). The method in brief: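 Male Sprague-Dawley rats (160-180 g), three per group; compounds suspended in water with 1% methyl cellulose given orally at no fewer than three doses (2.8-112 mg/kg range) 1 h before subplantar injection of 0.05 mL 1% carrageenan in 0.9% NaCl into right hind paw. Vehicle-only controls. Paw volume measured by plethysmometer at 0 and 3 h; ID50 from dose-response curve.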

In series [13] the test system is Rattus norvegicus. Nature of the series: Antiinflammatory activity in Sprague-Dawley rat assessed as inhibition of carrageenam-induced paw edema at 100 mg/kg, po administered 1 hr before carrageenan challenge measured after 3 hrs by Plethysmometer. Format: functional. The method in brief: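 Male Sprague-Dawley rats (160-180 g), three per group, received the test compound orally as a suspension in water with 1% methyl cellulose. One hour later, 0.05 mL of 1% carrageenan in 0.9% NaCl was injected subcutaneously into the right hind paw plantar skin. Controls received vehicle alone. Paw volume was read at 0 and 3 h, and % inhibition was reported with SEM (n = 3).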

Take `CC(C)Cc1ccc(C(C)C(=O)OCCS(=O)(=O)NO)cc1` (configuration not stated): the Activity in [1] came to 25%; in series [2] it was 24%; in series [3], 0%; in series [4], 7%; in series [7] it was 46.3%; in series [8], 0%. Moreover, the Activity in [9] amounted to 0%; in series [10], 2.1%. The same compound had an IC50 in series [5] of 1.1 µM. The inhibition in vivo at 327 µmol/kg in series [6] is 79.5%.

Turning to `CCS(=O)(=O)NO` [ETHANESULFONYLHYDROXAMIC ACID], the Activity in [1] was determined as 24%; in [2], 7%; in [3] it was 0%; in series [4], 0%; in series [7], 54.5%; in [8] it was 0%. Further, the Activity in [9] was 0%; in series [10], 1.4%. In addition, in [5], the half-maximal inhibitory concentration (IC50) is over 100 µM.

For `COc1ccc2c(c1)c(CC(=O)O)c(C)n2C(=O)c1ccc(Cl)cc1` [INDOMETHACIN], in [11], the UI was 64.5.

`COc1ccc2cc([C@H](C)C(=O)O)ccc2c1` [NAPROXEN]: the ED50 in series [12] stood at 29.7 µmol/kg.

With `CONS(=O)(=O)CCOC(=O)C(C)c1ccc(CC(C)C)cc1` (configuration not stated), the Activity in [1] amounted to 0%; in [2], 0%; in series [3], 0%; in [4] it was 0%; in series [7] it was 4.3%; in series [8], 0%. The Activity in series [9] worked out at 0%; in [10], 0.9%. In addition, half-maximal inhibition in series [5] (IC50) was put at 14.6 µM. The inhibition in vivo at 327 µmol/kg in [6] turned out to be 78.9%.

As to `O=C(Cc1ccccc1)OCCS(=O)(=O)NO`, the Activity in [1] is on record as 23%; in series [2] it was 21%; in series [3], 0%; in series [4], 7%; in series [7], 54.3%; in [8], 0%. Further, the Activity in series [9] worked out at 0%; in series [10] it was 4.8%. In addition, the IC50 in series [5] was over 100 µM. The inhibition in vivo at 100 mg/kg in series [13] turned out to be 12.4%.

Regarding `COc1ccc2c(c1)c(CC(=O)OCCS(=O)(=O)NO)c(C)n2C(=O)c1ccc(Cl)cc1`, the Activity is given as 20% in series [1]; 1% in series [2]; 1% in series [3]; 1% in [4]; 44.5% in [7]; 0% in [8]. The Activity in series [9] was 0%; in series [10] it was 3.2%. In series [5], this compound displayed an IC50 of 77.7 µM. Also, in series [12], the ED50 was 19.1 µmol/kg. For the same compound, in series [11], the UI was 0.

On to `COc1ccc2cc([C@H](C)C(=O)OCCS(=O)(=O)NO)ccc2c1`, for which the Activity in series [1] is on record as 24%; in series [2], 23%; in series [3], 2%; in [4], 4%; in series [7], 52.9%; in series [8], 0%. Further, the Activity in series [9] worked out at 0%; in series [10], 1.3%. Further, the half-inhibitory concentration (IC50) in series [5] was determined as 4.5 µM. Further, the ED50 in [12] stood at 11.8 µmol/kg.

For orientation: IC50 means the midpoint of a concentration-inhibition curve. The low end stands for inhibition by little substance, the high end for a need for much substance. Usually inhibition in vivo stands for the percentage by which the read-out fell short of the control.
